Test results published in ChEMBL document CHEMBL1151724, “Sesquiterpene lactones from Gonospermum gomerae and G. fruticosum and their cytotoxic activities” (J Nat Prod, 2008).
Activity calls are given as the source filed them. The calls are words filed in the database; no cut-off is given here.

Key:
[1] = system: SK-MEL-1; assay: Cytotoxicity against human SK-MEL-1 cells after 72 hrs by MTT assay; format: functional, cell-based; conditions: SK-MEL-1, 72 h
In short: (§1)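 Exponentially growing cells, 1 × 10^4 per well in RPMI 1640 with 10% FBS, treated with 0.3-100 µM for 72 h. DMSO at most 0.1% (v/v). Viability read by MTT reduction as absorbance at 570 nm and expressed as survival relative to control wells. IC50 obtained by curve fitting; means ± SE of three independent experiments, each in triplicate.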

[2] = system: A549; assay: Cytotoxicity against human A549 cells after 72 hrs by MTT assay; format: functional, cell-based; conditions: A549, 72 h; in short: as §1
[3] = system: HL-60; assay: Cell cycle arrest in human HL-60 cells assessed as accumulation at sub G0/G1 phase at 30 uM after 48 hrs by flow cytometry; format: functional
In short: (§2)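 Cells grown in RPMI 1640 with 10% heat-inactivated FBS at 37 °C, 5% CO2, exposed to 30 µM for 48 h. Washed in ice-cold PBS, fixed in 75% ethanol at -20 °C for 1 h, then stained with 50 µg/mL propidium iodide plus 100 µg/mL RNase A for 1 h at 37 °C in the dark. Phase distribution read by flow cytometry; mean ± SEM of two experiments.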

[4] = system: HL-60; assay: Cytotoxicity against human HL-60 cells after 72 hrs by MTT assay; format: functional, cell-based; conditions: HL-60, 72 h; in short: as §1
[5] = system: HL-60; assay: Cell cycle arrest in human HL-60 cells assessed as accumulation at G0/G1 phase at 30 uM after 48 hrs by flow cytometry; format: functional; in short: as §2
[6] = system: HL-60; assay: Cell cycle arrest in human HL-60 cells assessed as accumulation at S phase at 30 uM after 48 hrs by flow cytometry; format: functional; in short: as §2
[7] = system: HL-60; assay: Cell cycle arrest in human HL-60 cells assessed as accumulation at G2-M phase at 30 uM after 48 hrs by flow cytometry; format: functional; in short: as §2
[8] = system: U-937; assay: Cytotoxicity against human U937 cells after 72 hrs by MTT assay; format: functional, cell-based; conditions: U-937, 72 h; in short: as §1
[9] = system: HL-60; assay: Induction of apoptosis in human HL-60 cells upto 30 uM after 48 hrs by flow cytometry; format: functional, cell-based
In short: (§3)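 HL-60 cells exposed to 30 µM for 48 h. Hypodiploid (apoptotic) fraction quantified by flow cytometry; average ± SE of triplicate determinations from a representative experiment.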

[10] = system: HL-60; assay: Induction of apoptosis in human HL-60 cells assessed as apoptotic bodies at 30 uM after 24 hrs by fluorescence microscopy; format: functional, cell-based
In short: (§4)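 HL-60 or SK-MEL-1 cells exposed to 30 µM, then DNA-stained with Hoechst 33258 (bisbenzimide). Chromatin condensation, fragmentation and apoptotic bodies assessed by fluorescence microscopy.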

[11] = system: HL-60; assay: Effect on cell death in human HL-60 cells assessed as induction of procaspase 6 cleavage at 30 uM; format: functional, cell-based
In short: (§5)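 HL-60 cells (1 × 10^6) treated in RPMI 1640, lysed in Tris-HCl pH 6.8 with 2% SDS and boiled. Lysates run on 12% SDS-PAGE, transferred to PVDF and probed with anti-caspase-3, -6 or -7 antibodies, then HRP secondary. Bands detected by chemiluminescence; loading checked by Ponceau S staining. One representative blot of three.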

[12] = system: SK-MEL-1; assay: Induction of apoptosis in human SK-MEL-1 cells assessed as apoptotic bodies at 30 uM after 24 hrs by fluorescence microscopy; format: functional, cell-based; in short: as §4
[13] = system: SK-MEL-1; assay: Induction of apoptosis in human SK-MEL-1 cells assessed as fragmentated and condensed chromatin at 30 uM after 24 hrs by fluorescence microscopy; format: functional, cell-based; in short: as §4
[14] = system: HL-60; assay: Effect on cell death in human HL-60 cells assessed as induction of procaspase 7 cleavage at 30 uM; format: functional, cell-based; in short: as §5
[15] = system: HL-60; assay: Induction of apoptosis in human HL-60 cells assessed as fragmentated and condensed chromatin at 30 uM after 24 hrs by fluorescence microscopy; format: functional, cell-based; in short: as §4
[16] = system: HL-60; assay: Effect on cell death in human HL-60 cells assessed as induction of procaspase 3 cleavage at 30 uM; format: functional, cell-based; in short: as §5
[17] = system: HL-60; assay: Induction of apoptosis in human HL-60 cells at 30 uM after 48 hrs by flow cytometry; format: functional; in short: as §3
[18] = system: HL-60; assay: Induction of apoptosis in human HL-60 cells assessed as internucleosomal DNA fragmentation at 30 uM after 24 hrs by ethidium bromide assay; format: functional, cell-based
In short: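 HL-60 cells exposed to 30 µM for 24 h. Total cellular DNA isolated, electrophoresed on 2% agarose, stained with ethidium bromide and inspected under UV for internucleosomal laddering.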

COc1cc([C@@H]2c3cc4c(cc3[C@@H](O[C@@H]3O[C@@H]5CO[C@@H](C)O[C@H]5[C@H](O)[C@H]3O)[C@H]3COC(=O)[C@H]23)OCO4)cc(OC)c1O [ETOPOSIDE]
IC50 [1]: > 30 µM
IC50 [2]: 5.9 µM
Activity [3]: 47.7%
IC50 [4]: 0.25 µM
Activity [5]: 29.4%
Activity [6]: 17.1%
Activity [7]: 2.6%
IC50 [8]: 0.92 µM

C=C1C(=O)O[C@H]2/C=C(/C)[C@@H](O)CC/C(C)=C/[C@@H](OC(=O)/C(C)=C/C)[C@H]12
Activity [9]: inactive

C=C1C(=O)O[C@H]2C[C@@]3(C)[C@H](OC(C)=O)CC[C@@](C)(O)[C@H]3[C@@H](O)[C@H]12
IC50 [1]: > 100 µM
IC50 [2]: > 100 µM
IC50 [4]: > 100 µM
IC50 [8]: > 100 µM
Activity [9]: inactive

C=CC(C)(O)C/C=C/C(C)(O)CCC(OC(C)=O)C(=C)C (stereo not given)
Activity [9]: inactive

C=C1C(=O)O[C@H]2/C=C(/C)[C@@H](OC(C)=O)CC/C(C)=C/[C@@H](OC(=O)/C(C)=C/C)[C@H]12
Activity [9]: inactive

C=C1C[C@@H]2OC(=O)C(=C)[C@H]2[C@H](OC(=O)/C(C)=C\C)/C=C(\C)CCC1=O
Activity [9]: inactive

C=C1C(=O)O[C@H]2C[C@@]3(C)[C@H](OC(C)=O)CC[C@@](C)(O)[C@H]3[C@@H](OC(C)=O)[C@H]12
IC50 [1]: 27.9 µM
Activity [10]: Active
IC50 [2]: > 100 µM
Activity [3]: 11.8%
Activity [11]: Active
Activity [12]: Active
Activity [13]: Active
IC50 [4]: 13.3 µM
Activity [14]: Active
Activity [15]: Active
Activity [16]: Active
Activity [5]: 39.3%
Activity [6]: 21.5%
Activity [17]: 12%
Activity [7]: 21.8%
Activity [18]: Active
IC50 [8]: 10.4 µM

C=C1C(=O)O[C@H]2C[C@@]3(C)[C@H](O)CCC(=C)[C@H]3[C@@H](OC(=O)/C(C)=C/C)[C@H]12
Activity [9]: inactive

C=C1CC[C@@H](OC(C)=O)[C@]2(C)C[C@H](OC(C)=O)[C@H]3C(=C)C(=O)O[C@@H]3C12 (stereo not given in full)
IC50 [1]: 14.3 µM
Activity [10]: Active
IC50 [2]: 72.4 µM
Activity [3]: 30%
Activity [11]: Active
Activity [12]: Active
Activity [13]: Active
IC50 [4]: 9.4 µM
Activity [14]: Active
Activity [15]: Active
Activity [16]: Active
Activity [5]: 26.8%
Activity [6]: 22%
Activity [17]: 30%
Activity [7]: 18.5%
Activity [18]: Active
IC50 [8]: 9.2 µM

C=C1C(=O)O[C@H]2C[C@@]3(C)[C@H](O)CC[C@@](C)(O)[C@H]3[C@@H](O)[C@H]12
Activity [9]: inactive

C=C1C(=O)O[C@H]2[C@H]1[C@@H](O)C[C@@]1(C)[C@H](O)CCC(=C)[C@@H]21
Activity [9]: inactive

C=C1C(=O)O[C@H]2C[C@@]3(C)[C@H](OC(C)=O)CCC(=C)[C@H]3[C@@H](OC(=O)/C(C)=C/C)[C@H]12
Activity [9]: inactive
